# Test results published in ChEMBL document CHEMBL1155280, “New arylthioindoles and related bioisosteres at the sulfur bridging group. 4. Synthesis, tubulin polymerization, cell growth inhibition, and molecular modeling studies” (J Med Chem, 2009).
# Active and inactive are the calls of the source. The rule behind the calls is not given here.
# Columns and labels:
# [1] = Inhibition of tubulin polymerization after 20 mins by spectrophotometry
# Outline: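 Tubulin 10 μM in 0.8 M monosodium glutamate, pH 6.6, preincubated 15 min at 30 °C with varying drug, chilled on ice. GTP added to 0.4 mM, turbidity at 350 nm followed 20 min at 30 °C. Extent of assembly measured; IC50 ± SD.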
# Bos taurus = species on record: Bos taurus; experiment: Inhibition of [3H]colchicine binding to bovine tubulin at 5 uM after 10 mins by DEAE-cellulose filter method
# MCF7 [2] = experiment: Growth inhibition of human MCF7 cells after 48 hrs by sulforhodamine B assay; format: functional, cell-based; conditions: MCF7, 48 h
# MCF7 [3] = experiment: Selectivity index, ratio of IC50 for rat A10 cells to IC50 for human MCF7 cells; format: functional
# Outline: (§1)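 Selectivity index: IC50 in the named nontransformed line divided by IC50 in MCF-7 cells.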
# [4] = Growth inhibition of mouse J774.1 cells at 300 nM after 48 hrs by MTT assay relative to control; format: cell-based; conditions: read-out: GI
# M14 [5] = experiment: Cytotoxicity against human M14 cells after 48 hrs by MTT assay; format: functional, cell-based
# Outline: (§2)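 MTT assay. Seeded 10^5 cells/well, compound added after 24 h at 10, 30, 50, 100, 150, 200 nM for 24 or 48 h. MTT 1 mg/mL, 2 h at 37 °C in dark, formazan dissolved in DMSO, read at 550 nm. Triplicate; 0.5% DMSO control.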
# A10 = experiment: Growth inhibition of rat A10 cells; format: cell-based
# Outline: (§3)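 Human aortic smooth muscle, PtK2 kidney epithelial, rat A10 aortic smooth muscle and HUVEC lines grown as the supplier recommends, under 5% CO2.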
# [6] = Growth inhibition of Potorous tridactylus PtK2 cells; format: cell-based; outline: as §3
# HUVEC = experiment: Growth inhibition of HUVEC; format: cell-based; conditions: Homo sapiens; outline: as §3
# HEK293 [7] = experiment: Cytotoxicity against HEK293 cells assessed as effect on cell morphology at 300 nM after 48 hrs by time-lapse microscopy; format: cell-based; conditions: human, hek293, 48 h, 0.3 µM
# Outline: (§4)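 Morphology of HEK and M14 cells followed by time-lapse microscopy in 96-well plates at 37 °C, 5% CO2, with images captured every hour over 48 h.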
# HeLa [8] = experiment: Antiproliferative activity against human HeLa cells assessed as cell proliferation at 0.5 uM after 24 hrs by MTT assay relative to control; format: functional; conditions: read-out: Activity
# Outline: (§5)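 HeLa and HCT116/chr3 cells grown at 37 °C, 5% CO2 in D-MEM with 10% fetal calf serum (HCT116/chr3 medium plus 500 μg/mL G418). Seeded 1 × 10^3 cells/well, treated 24 h later for 24 h from 10 mM DMSO stock; 1% DMSO solvent control. Quadruplicate, repeated three times; given as % of control ± SD.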
# HCT-116 [9] = experiment: Antiproliferative activity against human HCT116 cells expressing mismatch repair gene MLH1 complemented with chromosome 3 assessed as cell proliferation at 0.5 uM after 24 hrs by MTT assay relative to control; format: functional; conditions: HCT-116, 24 h, read-out: Activity; outline: as §5
# MCF7 [10] = experiment: Selectivity index, ratio of IC50 for Potorous tridactylus PtK2 cells to IC50 for human MCF7 cells; format: functional; outline: as §1
# HEK293 [11] = experiment: Cytotoxicity against HEK293 cells after 48 hrs by MTT assay; format: cell-based, Homo sapiens; outline: as §2
# U-937 [12] = experiment: Cytotoxicity against human U937 cells at 10 to 200 nM by MTT assay; format: functional, cell-based; conditions: TDE = time-dependent effect; outline: as §2
# M14 [13] = experiment: Cytotoxicity against human M14 cells assessed as effect on cell morphology at 300 nM after 48 hrs by time-lapse microscopy; format: functional, cell-based; outline: as §4
# HeLa [14] = experiment: Antiproliferative activity against human HeLa cells assessed as cell proliferation at 1 uM after 24 hrs by MTT assay relative to control; format: functional; conditions: read-out: Activity; outline: as §5
# U-937 [15] = experiment: Cytotoxicity against human U937 cells after 48 hrs by MTT assay; format: functional, cell-based; outline: as §2
# [16] = Growth inhibition of HSMC; format: cell-based; conditions: Homo sapiens; outline: as §3
# M14 [17] = experiment: Cytotoxicity against human M14 cells at 10 to 200 nM by MTT assay; format: functional, cell-based; conditions: TDE = time-dependent effect; outline: as §2
# HCT-116 [18] = experiment: Antiproliferative activity against human HCT116 cells expressing mismatch repair gene MLH1 complemented with chromosome 3 assessed as cell proliferation at 1 uM after 24 hrs by MTT assay relative to control; format: functional; conditions: HCT-116, 24 h, read-out: Activity; outline: as §5
# MCF7 [19] = experiment: Selectivity index, ratio of IC50 for HUVEC to IC50 for human MCF7 cells; outline: as §1
# Homo sapiens = species on record: Homo sapiens; experiment: Selectivity index, ratio of IC50 for HSMC to IC50 for human MCF7; outline: as §1
# HEK293 [20] = experiment: Cytotoxicity against HEK293 cells at 10 to 200 nM by MTT assay; format: cell-based; conditions: human, hek293, 0.2 µM; TDE = time-dependent effect; outline: as §2
structure (smiles),measurement,setting,value
CCOC(=O)c1[nH]c2ccc(Cl)cc2c1C(=O)C(=O)c1cc(OC)c(OC)c(OC)c1,IC50,[1],> 40000 nM
CCOC(=O)c1[nH]c2ccc(Cl)cc2c1C(=O)Cc1cc(OC)c(OC)c(OC)c1,IC50,[1],> 40000 nM
CCOC(=O)c1[nH]c2ccc(OC)cc2c1C(O)c1cc(OC)c(OC)c(OC)c1 (stereo unspecified),IC50,[1],> 40000 nM
CCOC(=O)c1cn(Cc2cc(OC)c(OC)c(OC)c2)cn1,IC50,[1],> 40000 nM
CCOC(=O)c1c(C)c(C)c(C)n1Cc1cc(OC)c(OC)c(OC)c1,IC50,[1],> 40000 nM
COc1cc(C(=O)c2c[nH]c3ccccc23)cc(OC)c1OC,inhibition,Bos taurus,26%
same,IC50,MCF7 [2],150 nM
same,IC50,[1],3500 nM
COC(=O)c1[nH]c2ccc(OC)cc2c1S(=O)c1cc(OC)c(OC)c(OC)c1 (stereo unspecified),IC50,[1],> 40000 nM
COc1cc(C(=O)c2c[nH]c3ccc(Cl)cc23)cc(OC)c1OC,inhibition,Bos taurus,44%
same,IC50,MCF7 [2],53 nM
same,IC50,[1],2500 nM
COC(=O)c1[nH]c2ccc(OC)cc2c1C(=O)c1cc(OC)c(OC)c(OC)c1,Ratio IC50,MCF7 [3],5.6
same,"inhibition at 48 h, 0.3 µM",[4],20%
same,Activity,M14 [5],Dose-dependent effect
same,IC50,"M14 [5]; M14, 48 h",100 nM
same,IC50,A10,95 nM
same,inhibition,Bos taurus,78%
same,IC50,[6],190 nM
same,IC50,HUVEC,110 nM
same,Activity,HEK293 [7],Toxic
same,growth at 0.5 µM,HeLa [8],55%
same,IC50,MCF7 [2],17 nM
same,growth at 0.5 µM,HCT-116 [9],57%
same,Ratio IC50,MCF7 [10],11
same,IC50,"HEK293 [11]; Homo sapiens, HEK293, 48 h",140 nM
same,Activity,"HEK293 [11]; human, hek293, 48 h",Dose-dependent effect
same,Activity,U-937 [12],tde
same,IC50,[1],670 nM
same,Activity,M14 [13],Active
same,growth at 1 µM,HeLa [14],54%
same,Activity,U-937 [15],Dose-dependent effect
same,IC50,"U-937 [15]; U-937, 48 h",155 nM
same,IC50,[16],35 nM
same,Activity,M14 [17],tde
same,growth at 1 µM,HCT-116 [18],55%
same,Ratio IC50,MCF7 [19],6.5
same,Ratio IC50,Homo sapiens,2.1
same,Activity,HEK293 [20],tde
COC(=O)c1[nH]c2ccccc2c1Cc1cc(OC)c(OC)c(OC)c1,inhibition,Bos taurus,33%
same,IC50,MCF7 [2],190 nM
same,IC50,[1],4200 nM
COC(=O)c1[nH]c2ccc(OC)cc2c1S(=O)(=O)c1cc(OC)c(OC)c(OC)c1,IC50,[1],> 40000 nM
CCOC(=O)c1[nH]c2ccc(OC)cc2c1C(=O)c1cc(OC)c(OC)c(OC)c1,inhibition,Bos taurus,49%
same,IC50,MCF7 [2],90 nM
same,IC50,[1],2600 nM
COc1cc(Cc2c[nH]c3ccccc23)cc(OC)c1OC,IC50,[1],28000 nM
CCOC(=O)c1[nH]c2ccccc2c1C(=O)c1cc(OC)c(OC)c(OC)c1,inhibition,Bos taurus,51%
same,IC50,MCF7 [2],80 nM
same,IC50,[1],2600 nM
COC(=O)c1[nH]c2ccc(Cl)cc2c1C(=O)c1cc(OC)c(OC)c(OC)c1,inhibition,Bos taurus,61%
same,IC50,MCF7 [2],30 nM
same,IC50,[1],1600 nM
CCOC(=O)c1cccn1C(=O)c1cc(OC)c(OC)c(OC)c1,IC50,MCF7 [2],> 2500 nM
same,IC50,[1],32000 nM
COc1cc(Sc2c[nH]c3ccc(Cl)cc23)cc(OC)c1OC,inhibition,Bos taurus,51%
same,IC50,[1],2600 nM
CCOC(=O)c1c(CC)c(CC)c(C)n1Cc1cc(OC)c(OC)c(OC)c1,IC50,[1],> 40000 nM
CCOC(=O)c1[nH]c2ccccc2c1Cc1cc(OC)c(OC)c(OC)c1,IC50,[1],5400 nM
COc1cc(Sc2c[nH]c3ccccc23)cc(OC)c1OC,inhibition,Bos taurus,68%
same,IC50,[1],2600 nM
